Bioassay records deposited in PubChem by several laboratories.
Hits are enriched below; roughly 3.7% of the tested compounds scored in any of these assays.
Dynein cargo inh: inhibitors of GR-EGFP nuclear translocation, primary screen, dynein cargo transport inhibitor project, imaging, high-content, 3617.4 mouse cells. test concentration mostly 20 µM; stimulated with dexamethasone, 1 µM; stronger effect = lower value. z-score, hits read low. actives 0.47% (n = 220,000);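 active means plate z-score of nuclear minus cytoplasmic receptor signal below a set negative limit, without overly bright fluorescence or cell loss, cut at about -3.5 in these data, passing the limit was not always enough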;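 further: z-score of nuclear minus cytoplasmic ring GR-EGFP intensity difference per well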
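Buffer or medium: Induction medium lacking tetracycline, stripped serum | Also added: Dexamethasone agonist, 1.0 µM final, for 30 min | Timing: 48 h induction, 1 h compound, 30 min dex at 37 °C | Detection: Formaldehyde fixation, Hoechst nuclear stain, 10x automated fluorescence imaging | Measure: Nuclear versus cytoplasmic GR-EGFP signal, averaged per well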
UPR XBP1 act: activators of adaptive XBP1 UPR arm, primary screen, cell-based, CHO-XBP1 luciferase reporter, luminescence, uHTS; AID 463104, 2010; activation, % at 20 µM; IRE1-XBP1 UPR activation; percent of tunicamycin response, DMSO as zero; actives 0.33% (n = 330,000);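 active means versus positive control, 20 µM dose yields 30% or more activation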;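 further: 100% = tunicamycin at 10 µg/mL and 0% = DMSO only wells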
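assay system = CHO-XBP1 luciferase reporter cells | amount = 1000 cells/well | buffer or medium = F12 plus 10% FBS | compound dosing = single point, 20 µM final compound, 1% DMSO | incubation = 16-18 h cell attachment at 37 °C, then 6 h compound exposure | detection = Steady-Glo luminescence read | controls = tunicamycin 10 µg/mL and vehicle-only wells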
UPR CHOP act: activators of apoptotic CHOP UPR arm, primary screen, cell-based, CHO-CHOP luciferase reporter, luminescence, uHTS | UPR activation; percent of tunicamycin response over DMSO baseline | activation, % at 10 µM | actives 0.34% (n = 330,000);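 active means at 10 µM dose, activation of 40% or more, normalized to positive control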;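 further: 100% = tunicamycin at 10 µg/mL and 0% = DMSO alone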
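Test system: CHO CHOP reporter cells. Input: 500 CHO-CHOP cells per well. Medium: F12 with 10% FBS. Technique: luciferase luminescence. Measure: percent activation relative to tunicamycin control. Dosing: 10 µM compound, 0.5% DMSO. Timing: 16-18 h cell attachment, then 6 h compound exposure, 37 °C.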
MDM2 E3 inh: MDM2-luciferase reporter signal enhancers, primary screen, MDM2 E3 ligase inhibitor project, cell-based, luminescence, 1536-well; signal enhancement, % at 5 µM; E3 ubiquitin-protein ligase Mdm2 (Homo sapiens), Q00987; actives 0.11% (n = 210,000); cell-based MDM2 ubiquitination luciferase reporter, 2 h; 0 = plate control, 100 = twice control, blank-subtracted;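 active means signal enhancement of 30% or more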;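 further: luminescence tracks abundance of the self-degrading MDM2-luciferase fusion protein; higher signal means inhibition of MDM2 E3 ligase activity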
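Test system: stable mammalian line carrying autodegrading MDM2–luciferase fusion reporter; quantity: 2000 cells in each well; times: 4 h cell settling then 2 h compound exposure, 37 °C; detection: luminescence with SteadyLite reagent, 15 min at room temperature; evaluation: percent signal gain over controls, blank-subtracted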
Beta2AR agonist: beta2AR agonists driving receptor internalization, primary screen, cell-based, FAP fluorogen, flow cytometry; response, % (concentration not given with the values); actives 0.43% (n = 340,000); Am2.2-beta2AR cells; Beta-2 adrenergic receptor (Homo sapiens), P07550; AID 504454, 2011;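 active means response above a set limit, near 3 SD of response in nonfluorescent compounds, cut at about 42% in these data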
Mdm2-MdmX inh: inhibitors of human Mdm2-MdmX association, primary screen, cell-based, luminescence, split luciferase, SaOS-2, uHTS | Protein Mdm4 (Homo sapiens) + E3 ubiquitin-protein ligase Mdm2 (Homo sapiens), … | SaOS-2 split-luciferase Mdm2/MdmX complementation | inhibition, % at 8 µM | actives 3% (n = 330,000) | AID 485346, 2010;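 active means inhibition of at least 50% at 8 µM in the primary screen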
Target sequence (O15151 whole entry, looked up): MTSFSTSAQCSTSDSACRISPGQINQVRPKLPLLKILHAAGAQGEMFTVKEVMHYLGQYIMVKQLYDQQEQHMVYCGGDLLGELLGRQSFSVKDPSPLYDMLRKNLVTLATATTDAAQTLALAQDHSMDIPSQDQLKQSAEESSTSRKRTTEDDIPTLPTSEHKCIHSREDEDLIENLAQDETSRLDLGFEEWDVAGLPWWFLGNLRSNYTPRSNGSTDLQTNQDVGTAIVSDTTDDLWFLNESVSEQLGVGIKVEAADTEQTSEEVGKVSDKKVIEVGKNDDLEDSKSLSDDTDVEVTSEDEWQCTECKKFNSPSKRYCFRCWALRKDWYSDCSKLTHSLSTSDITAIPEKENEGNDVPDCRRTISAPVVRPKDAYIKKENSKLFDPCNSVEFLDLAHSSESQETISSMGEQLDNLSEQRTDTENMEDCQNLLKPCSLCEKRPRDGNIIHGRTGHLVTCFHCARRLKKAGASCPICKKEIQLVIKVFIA
Target sequence (Q00987 whole entry, looked up): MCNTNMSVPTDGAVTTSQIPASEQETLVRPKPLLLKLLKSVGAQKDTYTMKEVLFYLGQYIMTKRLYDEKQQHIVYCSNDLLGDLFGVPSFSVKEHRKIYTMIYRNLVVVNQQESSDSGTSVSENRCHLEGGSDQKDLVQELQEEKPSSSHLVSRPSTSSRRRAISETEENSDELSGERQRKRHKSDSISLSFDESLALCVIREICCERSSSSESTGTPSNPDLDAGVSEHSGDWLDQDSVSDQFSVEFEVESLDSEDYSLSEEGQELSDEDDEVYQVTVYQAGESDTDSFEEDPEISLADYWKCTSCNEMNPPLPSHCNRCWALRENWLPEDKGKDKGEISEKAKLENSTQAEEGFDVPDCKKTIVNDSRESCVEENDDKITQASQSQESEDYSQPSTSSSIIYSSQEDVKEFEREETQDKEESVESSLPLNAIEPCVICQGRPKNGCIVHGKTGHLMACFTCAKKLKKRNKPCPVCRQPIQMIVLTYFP
Mdm2 MdmX conf: Mdm2-MdmX complex disruptors, retested hits, confirmation, luminescence, single concentration. Mdm2-MdmX binding, luminescent assay. inhibition, % at 8 µM. shares compounds with Mdm2-MdmX inh. actives 55% (n = 10,000); in the data active means inhibition above about 40%
Full FLuc ctr: full-length luciferase signal inhibition, confirmation, counter-screen for Mdm2/MdmX interaction inhibitor project, cell-based, single concentration, SaOS-2; actives 77% (n = 6,200); SaOS-2 full-length luciferase counterscreen, luminescence; inhibition, % at 8 µM; AID 504607, 2011; shares compounds with Mdm2-MdmX inh;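 active means mean inhibition at 8 µM reaching about 37%, which flags the compound as non-specific, limit read from the data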;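 further: p53-null SaOS-2 cells with luciferase driven by a doxycycline-inducible promoter; compound on cells about two nights before reading with doxycycline added after day one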
* = called active by the depositor; . = no result shown.

SMILES	Dynein cargo inh	UPR XBP1 act	UPR CHOP act	MDM2 E3 inh	Beta2AR agonist	Mdm2-MdmX inh	Mdm2 MdmX conf	others
CC1(C)C(C(=O)NN2C(=O)c3ccccc3C2=O)C1(C)C	-0.21	-2	-1	12	1	-2	.
CC(=O)O[C@H]1C(=O)[C@@]2(C)C([C@H](OC(=O)c3ccccc3)[C@]3(O)C[C@H](O)C(C)=C1C3(C)C)[C@]1(OC(C)=O)CO[C@@H]1C[C@H]2O (some centres undefined)	.	-5	2	.	-1	30	.
Clc1ccc(C(c2ccc(Cl)cc2)n2cc[n+](CC(OCc3ccc(Cl)cc3Cl)c3ccc(Cl)cc3Cl)c2)cc1 (centres undefined)	.	-11	1	.	-49	100*	70*	Full FLuc ctr=29
CC(=O)O[C@H]1C(=O)[C@@]2(C)C([C@H](OC(=O)c3ccccc3)[C@]3(O)C[C@H](OC(=O)[C@H](O)[C@@H](NC(=O)Cc4ccccc4)c4ccccc4)C(C)=C1C3(C)C)[C@]1(OC(C)=O)CO[C@@H]1C[C@@H]2O (some centres undefined)	.	1	2	.	-14	66*	66*	Full FLuc ctr=42*
CNc1ccc2oc(C[C@H]3O[C@@]4(CC[C@H]3C)O[C@H]([C@H](C)C(=O)c3ccc[nH]3)[C@H](C)C[C@H]4C)nc2c1C(=O)O	0.27	26	7	5	28	100*	98*	Full FLuc ctr=52*
CC1CCC(C(C)C)C(OC(=O)Cn2c(COc3ccccc3)[n+](C)c3ccccc32)C1 (centres undefined)	-1	23	2	-10	11	98*	96*	Full FLuc ctr=54*
O=C(O)c1ccc(-[n+]2c(-c3ccccc3)cc(-c3ccccc3)cc2-c2ccccc2)cc1	.	-2	-1	.	-4	27	.
Nc1ccccc1-[n+]1c(-c2ccccc2)cc(-c2ccccc2)cc1-c1ccccc1	1.3	-1	0	-26	4	42	.
Cc1ccc(S(=O)(=O)c2nc(-c3ccccc3Cl)oc2N(C)C2CCN(C)CC2)cc1	.	1	5	.	24	72*	8
Cc1cc(C=C2C(=O)NC(=O)NC2=O)c(C)n1-c1cccnc1	-0.73	-2	2	.	6	4	.
NC(=O)c1c(NC(=O)c2ccc(S(=O)(=O)N(CCCl)CCCl)cc2)sc2c1CCCCC2	-1.2	.	.	0	-2	.	.
O=c1c2ccccc2nc(/C=C/c2ccccn2)n1-c1ccccc1	.	-4	1	.	-3	8	.
O=C(O)C1C2CCC(O2)C1C(=O)NC1CCCCC1 (centres undefined)	0.22	-1	-1	-2	-1	9	.
C=C(C=O)C[C@@H]1C[C@H](O)C2OC3C[C@]4(C)OC5/C=C\CC6OC7C(CC=CCC6OC5CCCC4OC3CC2O1)OC1CC2OC3CC(=O)OC3C[C@@H](C)C[C@@]2(C)OC1C[C@@H]7C (some centres undefined)	-0.81	-9	-9	5	.	100*	95*	Full FLuc ctr=0
CCOc1cc(C2C(C#N)=C(N)Oc3c2c(=O)oc2ccccc32)ccc1OC(=O)c1cccs1 (centres undefined)	0.71	1	2	-16	-14	23	.
CC1Oc2cc3c(-c4c(O)cc(O)c5c(O)c6c(cc45)OC(C)C(C)C6=O)c(O)cc(O)c3c(O)c2C(=O)C1C (centres undefined)	-0.55	18	7	4	1	89*	73*	Full FLuc ctr=22
CCN1C[C@]2(COC(=O)c3ccccc3N)CC[C@H](OC)C34[C@@H]5C[C@H]6[C@H](OC)[C@@H]5[C@](O)(C[C@@H]6OC)[C@@](O)([C@H]13)[C@@H](OC)[C@@H]42	.	-6	0	.	4	-9	.
O=c1c2ccccc2nc(CNc2ccccc2)n1-c1ccccc1	0.25	-2	1	-4	4	6	.
[O-]c1ccccc1-[n+]1c(-c2ccccc2)cc(-c2ccccc2)cc1-c1ccccc1	.	3	-1	.	-5	90*	71*	Full FLuc ctr=22
Cc1ccccc1-[n+]1c(-c2ccccc2)cc(-c2ccccc2)cc1-c1ccccc1	.	-1	1	.	-3	88*	88*	Full FLuc ctr=19
CCOC(=O)C1(c2ccccc2)CCN(CCC(=O)Nc2cccc(Br)c2)CC1	.	0	0	.	19	54*	39	Full FLuc ctr=77*
